The results in this text go back to ChEMBL document CHEMBL1124065, “Development of a new physicochemical model for brain penetration and its application to the design of centrally acting H2 receptor histamine antagonists” (J Med Chem, 1988).

Bounds are passed on as bounds.

A short description of data set [1]: Log of (Cbrain/Cblood) in rats. The following applies: rat.
For data set [2], the target named is Histamine H2 receptor (Cavia porcellus) (UniProt P47747). Description: In vitro Histamine H2 receptor antagonist activity in the histamine-stimulated guinea pig right atrium. It is filed as functional, tissue-based. The following applies: Cardiac atrium.
Data set [3] in a line: (§1) Logarithm of partition coefficient of the neutral form of compound given for octanol/water solvent system. It counts as physicochemical. The procedure, abridged: (§2)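 Shake-flask partitioning at 37 °C in 1-octanol/water and cyclohexane/water, with buffer salts setting aqueous pH. Aqueous-phase compound concentration was read spectrophotometrically before and after partitioning. Neutral-form log P was calculated from eq 1 using the measured log P at a stated pH and the pKa.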

Data set [4] is described as follows: Partition coefficient (Log Pn, neutral form, cyclohexane/water). It is filed as ADME. The procedure, abridged: (§3)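 Shake-flask partitioning at 37 °C in 1-octanol/water and cyclohexane/water, with buffer salts setting aqueous pH. Aqueous-phase compound concentration was read spectrophotometrically before and after partitioning. Neutral-form log P was calculated from eq 1 using the measured log P at a stated pH and the pKa. Values are means of ≥2 determinations. Δlog P = log P(octanol) − log P(cyclohexane).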

Data set [5] in a line: Change in logarithm of partition coefficient of the compound. It counts as physicochemical. The conditions noted are these: octanol/water. The gist of the method:
as §3

Data set [6] in a line: Log (Cbrain/Cblood) in rats. The following applies: rat.
The nature of data set [7]: as §1. It is filed as physicochemical. The gist of the method:
as §3
This is another data set of the same source.

Data set [8] is described as follows: Delta logPoct-cyc. The following applies: octanol/water. It counts as ADME. The procedure, abridged:
as §2

Data set [9] in a line: Logarithm of partition coefficient of the neutral form of compound given for […]/water solvent system. It counts as physicochemical. The following applies: octanol/water.

Histamine H2 receptor (Cavia porcellus), sequence (P47747 whole entry): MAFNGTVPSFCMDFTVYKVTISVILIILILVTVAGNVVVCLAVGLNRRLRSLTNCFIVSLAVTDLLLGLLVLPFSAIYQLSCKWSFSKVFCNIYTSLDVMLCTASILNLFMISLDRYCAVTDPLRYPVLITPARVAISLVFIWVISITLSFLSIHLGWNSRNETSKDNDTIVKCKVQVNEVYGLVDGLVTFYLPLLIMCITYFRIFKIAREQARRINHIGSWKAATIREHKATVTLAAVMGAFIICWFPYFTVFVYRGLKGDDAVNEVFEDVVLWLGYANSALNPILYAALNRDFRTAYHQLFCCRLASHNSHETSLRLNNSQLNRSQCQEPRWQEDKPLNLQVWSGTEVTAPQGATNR

A word on the Kp: it is tissue or fluid exposure divided by exposure in the circulation. The molecule `O=[N+]([O-])c1cc[nH]c1NCCSCc1ccccn1` showed a Kp in data set [1] (in vivo) of 0.18. Further, the -Log KB in data set [2] worked out at 6.7.
`CN(C)c1cccc(-c2csc(NC(=N)N)n2)c1`: the -Log KB in data set [2] was under 3.8.
As usually defined, the logP is a log measure of how a compound divides between an organic and an aqueous phase. As to `O=[N+]([O-])c1cc[nH]c1NCCSCc1nccc2ccccc12`, the logP in data set [3] turned out to be 2.79. Moreover, the -Log KB in [2] amounted to 6.84. Also, in data set [4], the “Log Pn” value is reported as -0.67. In addition, in data set [5], the “delta Log P” value was found to be 3.46.
`CN(C)Cc1ccc(-c2cccc(Nc3[nH]ccc3[N+](=O)[O-])c2)o1`: the Kp in data set [1] (brain and blood) was 0.545; in data set [6] (brain and blood), 0.537. The logP in data set [3] was 3.1. Further, the -Log KB in data set [2] came to 6.02. In addition, the “Log Pn” value in data set [4] is 0.22. Moreover, the “delta Log P” value in [5] is recorded as 2.88.
In the case of `NC(N)=Nc1nc(-c2ccccc2)cs1`, the Kp was 0.66 in data set [1] (brain and blood); 0.661 in [6] (brain and blood). In data set [3], this molecule had a logP of 2.64. Also, the “Log Pn” value in data set [4] is given as -1.28. For the same molecule, the “delta Log P” value in data set [5] came out at 3.92.
As for `N=C(N)Nc1nc(-c2cccc(N)c2)cs1`, the Kp in data set [1] (brain and blood) is 0.0705; in data set [6] (brain and blood), 0.0708. Moreover, in [3], the logP is 1.41. In addition, in data set [2], the -Log KB came to 7.33. The “Log Pn” value in [4] was -3.19. In addition, the “delta Log P” value in [5] worked out at 4.6.
As to `NCCCOc1cccc(CN2CCCCC2)c1`, the -Log KB in [2] is 5.19.
Regarding `COc1cccnc1CCCCNc1ncc(Cc2ccc(C)nc2)c(=O)[nH]1` [ICOTIDINE], the logP in [7] amounted to 2.58. For the same molecule, in [8], the “delta logP” value worked out at 5.18.
Consider `c1ccc(NCCCOc2cccc(CN3CCCCC3)c2)cc1`, for which, in data set [2], the -Log KB was 5.7.
Take `c1cc(CN2CCCCC2)cc(OCCCNc2nc3ccccc3o2)c1`: the partition ratio (Kp) in data set [1] (in vivo) amounted to 1.42. The molecule further gave a -Log KB in data set [2] of 7.19.
Consider `CN(C)Cc1ccc(CSCCNc2ncc(Cc3ccc4ccccc4c3)c(O)n2)o1`, for which the logP in data set [3] turned out to be 4.57. Moreover, the “delta logP” value in data set [8] was 4.1.
Consider `CC(NCCCOc1cccc(CN2CCCCC2)c1)=C(C#N)C#N`, for which the -Log KB in data set [2] is under 4.9.
With `O=[N+]([O-])c1c(Cc2ccccc2)c[nH]c1NCCSCc1ccccn1`, the Kp in data set [1] (brain and blood) was 0.724; in [6] (brain and blood), 0.759. For the same molecule, the -Log KB in [2] was 6.97.
As for `c1ccc(NCCCOc2cccc(CN3CCCCC3)c2)nc1`, the figures for the Kp in [1] (in vivo) and in data set [6] (in vivo) were 4.85 and 4.9, respectively. The logP in data set [3] turned out to be 4.29. Besides, the -Log KB in data set [2] was 6.09. In addition, in data set [4], the “Log Pn” value amounted to 3.23. Besides, the “delta Log P” value in data set [5] turned out to be 1.06.
For the molecule `CN/C(=C\[N+](=O)[O-])NCCSCc1ccc(CN(C)C)o1` [RANITIDINE], the Kp is 0.0586 in data set [1] (in vivo) and 0.0589 in [6] (in vivo). In data set [3], the logP came to 0.27. The same molecule returned a -Log KB in data set [2] of 7.05. For the same molecule, in data set [4], the “Log Pn” value was under -3.
For the molecule `CN(C)Cc1ccc(CSCCNc2[nH]cc(Cc3ccccc3)c2[N+](=O)[O-])o1`, the values for the Kp in [1] (in vivo) and in data set [6] (in vivo) were 0.184 and 0.186, respectively. For the same molecule, in [3], the logP is 3.65. Also, the -Log KB in [2] was found to be 7.35. Moreover, the “Log Pn” value in [4] worked out at 1.11. For the same molecule, the “delta Log P” value in [5] is 2.54.
`CN(C)c1cc(-c2n[nH]c(N)n2)ccn1`: in data set [2], the -Log KB turned out to be 5.59. In data set [6] (brain and blood), this molecule showed a Kp of 0.0676.
As to `CS(=O)(=O)NCCCOc1cccc(CN2CCCCC2)c1`, the -Log KB in data set [2] came out at 4.67.
In the case of `CN(C)Cc1ccnc(-c2cccc(Nc3[nH]ccc3[N+](=O)[O-])c2)c1`, the Kp in [1] (in vivo) was 0.454; in data set [6] (in vivo), 0.525. For the same molecule, the -Log KB in [2] turned out to be 6.6.
`CN(C)Cc1ccc(CSCCNc2[nH]ccc2[N+](=O)[O-])o1`: the Kp in data set [1] (brain and blood) was 0.0652; in data set [6] (brain and blood), 0.0759. Moreover, in data set [3], the logP turned out to be 1.64. This molecule also yielded a -Log KB in data set [2] of 6.63. For the same molecule, the “Log Pn” value in data set [4] is -1.48. Further, the “delta Log P” value in data set [5] worked out at 3.12.
For the molecule `CC(=O)NCCCOc1cccc(CN2CCCCC2)c1`, the Kp is 0.346 in data set [1] (in vivo) and 0.347 in data set [6] (in vivo). In data set [3], this molecule displayed a logP of 2.15. In data set [2], this molecule had a -Log KB of 7.79. The “Log Pn” value in data set [4] is 0.22. The “delta Log P” value in data set [5] is reported as 1.93.
In data set [2], `CN(C)Cc1ccc(-c2ccc(Nc3[nH]ccc3[N+](=O)[O-])cc2)o1` registered a -Log KB of under 4.3.
Consider `OCCCOc1cccc(CN2CCCCC2)c1`, for which, in data set [3], the logP was found to be 2.78. Moreover, the “Log Pn” value in data set [4] stood at 1.31.
For the molecule `Cc1ccc(Cc2c[nH]c(NCCSCc3ccc(CN(C)C)o3)nc2=O)cn1` [LUPITIDINE], the Kp in data set [1] (brain and blood) was 0.0884; in data set [6] (brain and blood), 0.0871. Moreover, in data set [3], the logP came to 2.33. Also, the “Log Pn” value is given as 2.64 in [9] and -1.48 in [4]. Further, in data set [2], the -Log KB came out at 7.91. For the same molecule, in data set [5], the “delta Log P” value is given as 3.81.
`Clc1cccc(Cl)c1N=C1NCCN1` [CLONIDINE]: the “delta logP” value in data set [8] is recorded as 2.44.
In turn, `c1cc(CN2CCCCC2)cc(OCCCNc2ccc3ccccc3n2)c1` gave a -Log KB in data set [2] of 6.21.
As to `O=C(NCCCOc1cccc(CN2CCCCC2)c1)c1ccccc1`, the Kp in data set [1] (in vivo) was 0.58; in data set [6] (in vivo), 0.575. Besides, the logP in data set [3] was found to be 3.97. Also, in data set [2], the -Log KB is 7.79. Moreover, in data set [4], the “Log Pn” value is given as 2.18. Further, the “delta Log P” value in [5] is 1.79.
`O=S(=O)(NCCCOc1cccc(CN2CCCCC2)c1)c1ccccc1` yielded a -Log KB in [2] of under 4.8.
Same read-out and setting: as for `FC(F)(F)CNCCCOc1cccc(CN2CCCCC2)c1`, the figure is under 4.3.
For `Cc1[nH]cnc1CSCCNc1[nH]ccc1[N+](=O)[O-]`, the logP in data set [3] amounted to 1.04. Also, the -Log KB in [2] came out at 7.31.
In [2], `CN(C)Cc1ccc(-c2cccc(CNc3[nH]ccc3[N+](=O)[O-])c2)o1` showed a -Log KB of under 3.8.
Turning to `O=[N+]([O-])c1cc[nH]c1NCCSCc1ncccc1Br`, the Kp in data set [1] (brain and blood) is 0.214; in [6] (brain and blood), 0.214. This molecule registered a logP in data set [3] of 1.75. The same molecule returned a -Log KB in data set [2] of 7.24. Moreover, the “Log Pn” value in [4] was -1.34. Also, the “delta Log P” value in [5] turned out to be 3.09.
For the molecule `N=C(N)Nc1nc(-c2ccccc2)cs1`, in data set [2], the -Log KB came out at 5.93.
As for `Cc1csc(N=C(N)N)n1`, the Kp in data set [1] (in vivo) was 0.873; in data set [6] (in vivo) it was 0.912. The same molecule returned a -Log KB in data set [2] of 6.27. In addition, the “Log Pn” value in data set [4] was -2.79. The “delta Log P” value in data set [5] was 4.03.
As for `CC/N=C(\NC#N)NCCSCc1ncccc1Br`, the Kp in data set [1] (in vivo) was 0.00753; in [6] (in vivo) it was 0.00708. In [3], this molecule came in with a logP of 1.98. Also, the -Log KB in data set [2] was determined as 6.5.
In the case of `C/N=C(\NC#N)Nc1cccc(-c2csc(N=C(N)N)n2)c1`, the Kp was 0.0293 in data set [1] (brain and blood); 0.0288 in [6] (brain and blood). Besides, in data set [2], the -Log KB stood at 7.84. Moreover, the “Log Pn” value in [4] is on record as -2.66. The “delta Log P” value in data set [5] came out at 4.26.
`COc1ccc(CN(CCN(C)C)c2ccccn2)cc1` [PYRILAMINE] displayed a logP in data set [3] of 3.3. In addition, the “delta logP” value in [8] came out at 0.71.
Regarding `c1cc(CN2CCCCC2)cc(OCCCNc2nccs2)c1`, the values for the Kp in data set [1] (in vivo) and in data set [6] (in vivo) were 1.98 and 2.75, respectively. Further, the -Log KB in data set [2] worked out at 7.41.
For `c1cc(CN2CCCCC2)cc(OCCCNc2nc3ccccc3s2)c1` [ZOLANTIDINE], in data set [1] (in vivo), the Kp worked out at 1.38. The molecule further came in with a -Log KB in [2] of 7.46. In data set [4], the “Log Pn” value amounted to 3.72. In [5], the “delta Log P” value is recorded as 1.69.
Turning to `CNC(=NCCSCc1csc(N=C(N)N)n1)NC#N` [TIOTIDINE], in data set [3], the logP was 0.6.
`CC(=O)Nc1cccc(-c2csc(N=C(N)N)n2)c1`: the Kp in data set [1] (in vivo) was 0.018; in [6] (in vivo), 0.0269. Moreover, the -Log KB in data set [2] worked out at 7.36.
